# Legend:
# Type in all cases: functional, cell-based
# [1] = target: T1, Organic cation/carnitine transporter 2 (Homo sapiens, UniProt O76082); assay: TP_TRANSPORTER: inhibition of Carnitine uptake (Carnitine: 0.02 uM, Ampicillin: 2500 uM) in OCTN2-expressing HeLa cells
# T1 sequence (O76082 whole entry): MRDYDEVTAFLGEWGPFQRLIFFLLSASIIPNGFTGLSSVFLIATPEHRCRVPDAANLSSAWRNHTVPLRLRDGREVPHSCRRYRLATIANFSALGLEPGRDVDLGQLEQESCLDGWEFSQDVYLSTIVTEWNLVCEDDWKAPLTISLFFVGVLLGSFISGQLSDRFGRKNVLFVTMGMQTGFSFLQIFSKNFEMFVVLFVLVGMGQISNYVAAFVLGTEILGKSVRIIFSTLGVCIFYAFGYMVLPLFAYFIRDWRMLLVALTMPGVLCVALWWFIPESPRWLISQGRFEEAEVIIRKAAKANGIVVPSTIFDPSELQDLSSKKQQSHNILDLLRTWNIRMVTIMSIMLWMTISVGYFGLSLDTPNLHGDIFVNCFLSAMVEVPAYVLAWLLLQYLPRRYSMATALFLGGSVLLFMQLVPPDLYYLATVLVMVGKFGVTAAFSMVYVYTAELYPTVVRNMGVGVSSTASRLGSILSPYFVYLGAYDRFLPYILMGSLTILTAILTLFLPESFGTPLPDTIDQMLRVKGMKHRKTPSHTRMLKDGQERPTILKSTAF
# [2] = target: T2, Organic cation/carnitine transporter 2 (Rattus norvegicus, UniProt O70594); assay: (§1) TP_TRANSPORTER: inhibition of Carnitine uptake (Carnitine: 0.02 uM, Cefadroxil: 2500 uM) in OCTN2-expressing HeLa cells; conditions: human
# T2 sequence (O70594 whole entry): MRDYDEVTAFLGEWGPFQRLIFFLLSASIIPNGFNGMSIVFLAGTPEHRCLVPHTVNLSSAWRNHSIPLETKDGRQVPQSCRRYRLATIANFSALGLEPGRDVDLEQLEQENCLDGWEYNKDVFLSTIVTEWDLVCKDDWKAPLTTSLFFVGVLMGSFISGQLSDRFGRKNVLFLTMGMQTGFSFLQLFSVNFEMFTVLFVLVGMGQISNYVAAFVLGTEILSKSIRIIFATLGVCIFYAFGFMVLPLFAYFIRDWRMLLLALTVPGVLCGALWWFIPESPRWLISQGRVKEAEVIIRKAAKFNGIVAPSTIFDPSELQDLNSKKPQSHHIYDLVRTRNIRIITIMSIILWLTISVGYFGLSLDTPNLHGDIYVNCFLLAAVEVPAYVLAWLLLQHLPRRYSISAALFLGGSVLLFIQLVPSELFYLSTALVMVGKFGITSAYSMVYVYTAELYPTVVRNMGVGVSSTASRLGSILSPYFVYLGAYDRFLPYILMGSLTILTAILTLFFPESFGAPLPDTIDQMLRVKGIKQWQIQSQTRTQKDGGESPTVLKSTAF
# Summary of the method: (§2)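 HeLa cells expressed human or rat OCTN2 cDNA by vaccinia virus/T7 system. [3H]carnitine (20 nM) uptake for 30 min at room temperature in Na+-containing Hepes/Tris buffer, pH 7.5, with β-lactam at 2.5 mM. Lysate radioactivity counted. Endogenous activity from vector-only cells subtracted. Four measurements from two transfections.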
# [3] = target: T1, Organic cation/carnitine transporter 2; assay: as §1; summary of the method: as §2
# [4] = target: T1, Organic cation/carnitine transporter 2; assay: TP_TRANSPORTER: inhibition of Carnitine uptake (Carnitine: 0.02 uM, Cefdinir: 2500 uM) in OCTN2-expressing HeLa cells
# [5] = target: T3, OCTN2 (organic cation/carnitine transporter 2) (Rattus norvegicus, UniProt O70594); assay: TP_TRANSPORTER: inhibition of Carnitine uptake (Carnitine: 0.02 uM, Cefepime: 2500 uM) in OCTN2-expressing HeLa cells; design: scale not given: the % may be the effect or the level left; conditions: human, probe carnitine (0.02 uM), read-out: Activity; summary of the method: as §2
# T3 sequence (O70594 whole entry): T2 sequence (O70594 whole entry)
# [6] = target: T1, Organic cation/carnitine transporter 2; assay: TP_TRANSPORTER: inhibition of Carnitine uptake (Carnitine: 0.02 uM) in OCTN2-expressing HeLa cells
# [7] = target: T4, Solute carrier family 15 member 2 (Rattus norvegicus) (UniProt Q63424); assay: TP_TRANSPORTER: inhibition of Gly-Sar uptake (Gly-Sar: 25 uM, Cefepime: 2500uM) in PEPT2-expressing HeLa cells
# T4 sequence (whole entry): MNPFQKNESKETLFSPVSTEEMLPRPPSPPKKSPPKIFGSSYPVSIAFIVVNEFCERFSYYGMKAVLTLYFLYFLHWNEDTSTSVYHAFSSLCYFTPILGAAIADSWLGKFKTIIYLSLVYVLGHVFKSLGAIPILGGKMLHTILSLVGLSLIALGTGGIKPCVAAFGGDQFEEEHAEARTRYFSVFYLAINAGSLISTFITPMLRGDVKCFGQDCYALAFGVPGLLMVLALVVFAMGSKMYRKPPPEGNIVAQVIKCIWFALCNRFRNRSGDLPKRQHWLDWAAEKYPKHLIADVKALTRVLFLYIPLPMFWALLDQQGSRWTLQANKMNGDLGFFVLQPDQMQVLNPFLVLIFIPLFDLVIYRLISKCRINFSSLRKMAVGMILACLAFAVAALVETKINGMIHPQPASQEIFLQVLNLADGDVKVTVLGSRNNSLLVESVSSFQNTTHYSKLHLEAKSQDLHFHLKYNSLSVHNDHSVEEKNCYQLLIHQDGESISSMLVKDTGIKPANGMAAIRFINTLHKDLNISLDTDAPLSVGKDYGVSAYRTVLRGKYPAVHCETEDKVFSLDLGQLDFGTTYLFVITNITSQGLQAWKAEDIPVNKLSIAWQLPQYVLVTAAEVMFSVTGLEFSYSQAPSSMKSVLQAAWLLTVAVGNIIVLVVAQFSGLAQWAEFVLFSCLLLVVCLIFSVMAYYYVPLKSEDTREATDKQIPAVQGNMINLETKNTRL
# Summary of the method: (§3)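 HeLa cells expressing rat PEPT2 cDNA. [14C]glycylsarcosine (25 μM) uptake for 5 min under an inward H+ gradient in Mes/Tris buffer, pH 6.0, with test compound at 2.5 mM. Vector-cell uptake subtracted. Results as percent of control, three independent measurements, mean ± S.E.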
# [8] = target: T5, Solute carrier family 15 member 1 (Homo sapiens) (UniProt P46059); assay: TP_TRANSPORTER: inhibition of Gly-Sar uptake (Gly-Sar: 50 uM, Cefepime: 2500uM) in PEPT1-expressing HeLa cells
# T5 sequence (whole entry): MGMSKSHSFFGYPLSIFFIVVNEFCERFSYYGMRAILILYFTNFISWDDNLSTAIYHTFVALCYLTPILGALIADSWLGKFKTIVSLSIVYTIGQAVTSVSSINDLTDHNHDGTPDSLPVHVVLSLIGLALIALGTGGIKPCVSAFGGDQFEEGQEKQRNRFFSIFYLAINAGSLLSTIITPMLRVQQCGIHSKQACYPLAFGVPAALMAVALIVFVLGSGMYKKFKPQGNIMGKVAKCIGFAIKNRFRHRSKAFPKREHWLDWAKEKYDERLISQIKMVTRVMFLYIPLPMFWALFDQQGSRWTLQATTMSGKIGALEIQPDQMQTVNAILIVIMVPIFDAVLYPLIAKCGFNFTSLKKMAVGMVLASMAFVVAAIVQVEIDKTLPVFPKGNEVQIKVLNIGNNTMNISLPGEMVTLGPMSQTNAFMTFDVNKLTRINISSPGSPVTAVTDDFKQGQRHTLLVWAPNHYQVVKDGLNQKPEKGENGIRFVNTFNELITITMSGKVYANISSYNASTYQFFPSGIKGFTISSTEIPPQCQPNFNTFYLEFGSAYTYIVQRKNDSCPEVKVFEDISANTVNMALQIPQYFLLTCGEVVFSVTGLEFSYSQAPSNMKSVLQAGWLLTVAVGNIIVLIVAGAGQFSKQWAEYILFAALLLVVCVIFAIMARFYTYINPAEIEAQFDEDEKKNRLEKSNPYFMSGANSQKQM
# Summary of the method: (§4)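 HeLa cells expressing human PEPT1 cDNA. [14C]glycylsarcosine (50 μM) uptake for 5 min in Mes/Tris buffer, pH 6.0, giving an H+ gradient, with test compound at 2.5 mM. Vector-transfected uptake subtracted. Percent of control, n=3, mean ± S.E.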
# [9] = target: T1, Organic cation/carnitine transporter 2; assay: TP_TRANSPORTER: inhibition of Carnitine uptake (Carnitine: 0.02 uM, Cefixime: 2500 uM) in OCTN2-expressing HeLa cells
# [10] = target: T5, Solute carrier family 15 member 1 (Homo sapiens); assay: TP_TRANSPORTER: inhibition of Gly-Sar uptake (Gly-Sar: 50 uM, Cefluprenam: 2500uM) in PEPT1-expressing HeLa cells; summary of the method: as §4
# [11] = target: T4, Solute carrier family 15 member 2 (Rattus norvegicus); assay: TP_TRANSPORTER: inhibition of Gly-Sar uptake (Gly-Sar: 25 uM, Cefluprenam: 2500uM) in PEPT2-expressing HeLa cells; summary of the method: as §3
# [12] = target: T6, OCTN2 (organic cation/carnitine transporter 2) (Homo sapiens, UniProt O76082); assay: (§5) TP_TRANSPORTER: inhibition of Carnitine uptake (Carnitine: 0.02 uM, Cefluprenam: 2500 uM) in OCTN2-expressing HeLa cells; design: scale not given: the % may be the effect or the level left; conditions: probe carnitine (0.02 uM), read-out: Activity; summary of the method: as §2
# T6 sequence (O76082 whole entry): T1 sequence (O76082 whole entry)
# [13] = target: T3, OCTN2 (organic cation/carnitine transporter 2); assay: as §5; design: scale not given: the % may be the effect or the level left; conditions: human, probe carnitine (0.02 uM), read-out: Activity; summary of the method: as §2
smiles,measurement,setting,value
CC1(C)S[C@@H]2[C@H](NC(=O)[C@H](N)c3ccccc3)C(=O)N2[C@H]1C(=O)O [AMPICILLIN],Activity,[1],is not an inhibitor [-]
CC1=C(C(=O)O)N2C(=O)[C@@H](NC(=O)[C@H](N)c3ccc(O)cc3)[C@H]2SC1 [CEFADROXIL],Activity,[2],is not an inhibitor [-]
same,Activity,[3],is not an inhibitor [-]
C=CC1=C(C(=O)O)N2C(=O)[C@@H](NC(=O)/C(=N\O)c3csc(N)n3)[C@H]2SC1 [CEFDINIR],Activity,[4],is not an inhibitor [-]
CO/N=C(\C(=O)N[C@@H]1C(=O)N2C(C(=O)[O-])=C(C[N+]3(C)CCCC3)CS[C@H]12)c1csc(N)n1 [CEFEPIME],activity at 2500 µM,[5],28%
same,IC50,[6],1700 µM
same,Activity,[7],is not an inhibitor [-]
same,Activity,[8],is not an inhibitor [-]
C=CC1=C(C(=O)O)N2C(=O)[C@@H](NC(=O)/C(=N\OCC(=O)O)c3csc(N)n3)[C@H]2SC1 [CEFIXIME],Activity,[9],is not an inhibitor [-]
CC[N+](C)(C/C=C/C1=C(C(=O)[O-])N2C(=O)[C@@H](NC(=O)/C(=N\OCF)c3nsc(N)n3)[C@H]2SC1)CC(N)=O (stereo partly drawn) [CEFLUPRENAM],Activity,[10],is not an inhibitor [-]
same,Activity,[11],is not an inhibitor [-]
same,activity at 2500 µM,[12],74%
same,activity at 2500 µM,[13],76%

# — ChEMBL document CHEMBL2074042, “beta-lactam antibiotics as substrates for OCTN2, an organic cation/carnitine transporter” (J Biol Chem, 2000)
